Measured values as given in publication PMC10203381 (Plant Communications, 2022).

Tests used:
SlDXS1 [1] = assay type: in vivo, Nicotiana benthamiana; conditions: FSM 200 μM or NF 40 μM; 5 dpi; compared with mock-treated controls
Method in brief: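 Agrobacterium GV3101 carrying untagged SlDXS1 at OD600 0.8 in MES/MgCl2/acetosyringone buffer, pH 5.6, was mixed 9:1 with an HcPro strain. FSM 200 μM, NF 40 μM or water was added before infiltrating 4-week-old leaves. At 5 dpi, about 300 mg of frozen tissue was extracted in TKMES with protease inhibitors and Triton, then cleared at 2800 g, 4°C. Samples in non-denaturing loading buffer were run on 7% SDS-PAGE and blotted with anti-DXS 1:500 overnight at 4°C.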

N. benthamiana leaves = assay: Leaf bleaching after infiltration with inhibitors; assay type: in vivo, Nicotiana benthamiana; conditions: FSM 200 μM or NF 40 μM in the agroinfiltration mixture; observed at 5 dpi
Method in brief: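 Leaves of 4-week-old plants were agroinfiltrated with an SlDXS1 construct plus an HcPro silencing suppressor (9:1). FSM 200 μM, NF 40 μM or water was included in the infiltration mixture. Bleaching was scored visually at 5 dpi.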

SlDXS1-GFP = assay type: in vivo, Nicotiana benthamiana; conditions: 3 dpi; for number of fluorescent spots (SlDXS1-GFP aggregates) per chloroplast: FSM 200 μM or NF 40 μM, compared with untreated controls
Method in brief: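 Agrobacterium GV3101 carrying SlDXS1-GFP was resuspended to OD600 0.8 in 10 mM MgCl2, 10 mM MES, 150 μM acetosyringone, pH 5.6. It was held 1.5 h at 28°C, then mixed 9:1 with an HcPro silencing-suppressor strain. FSM 200 μM, NF 40 μM or water was added before infiltrating leaves of 4-week-old plants. At 3 dpi, confocal imaging used 488 nm excitation and BP515-525 emission alongside chlorophyll fluorescence. Chloroplast and GFP-dot areas were measured from ≥7 images of different leaves, shown as mean and SD.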

[2] = system: MEP pathway intermediates in N. benthamiana leaves; assay type: in vivo, Nicotiana benthamiana; conditions: leaves infiltrated with SlDXS1, FSM 200 μM or NF 40 μM, 5 dpi; for Metabolite concentration DXP: control 7.69; for Metabolite concentration MEP: control 351.35; for Metabolite concentration MEcPP: control 671.68
EcDXS = molecular target: T1, EcDXS (Escherichia coli, UniProt P77488); assay type: cell-based
T1 sequence (P77488 1-620): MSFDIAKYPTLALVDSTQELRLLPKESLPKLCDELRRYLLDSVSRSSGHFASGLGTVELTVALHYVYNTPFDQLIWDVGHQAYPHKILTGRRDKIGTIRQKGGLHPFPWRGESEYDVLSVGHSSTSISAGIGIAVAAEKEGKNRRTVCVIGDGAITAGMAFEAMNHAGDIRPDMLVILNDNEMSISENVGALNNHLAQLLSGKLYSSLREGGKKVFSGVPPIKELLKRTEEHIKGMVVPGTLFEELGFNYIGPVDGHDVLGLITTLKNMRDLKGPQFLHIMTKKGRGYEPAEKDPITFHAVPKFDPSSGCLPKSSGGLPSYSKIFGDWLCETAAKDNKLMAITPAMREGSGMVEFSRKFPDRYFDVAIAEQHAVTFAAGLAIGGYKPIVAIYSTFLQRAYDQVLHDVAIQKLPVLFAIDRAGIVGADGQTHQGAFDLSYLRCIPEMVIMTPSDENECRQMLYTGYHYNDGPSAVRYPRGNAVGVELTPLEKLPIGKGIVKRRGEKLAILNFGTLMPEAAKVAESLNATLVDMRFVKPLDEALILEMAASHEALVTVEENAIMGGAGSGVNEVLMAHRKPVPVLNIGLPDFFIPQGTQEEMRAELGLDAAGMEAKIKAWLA

[3] = system: E. coli EcAB4-10 cells (EcDXS activity)
SlDXS1 [4] = molecular target: T2, SlDXS1 (Solanum lycopersicum, UniProt Q9XH50); assay type: cell-based
T2 sequence (Q9XH50 58-719): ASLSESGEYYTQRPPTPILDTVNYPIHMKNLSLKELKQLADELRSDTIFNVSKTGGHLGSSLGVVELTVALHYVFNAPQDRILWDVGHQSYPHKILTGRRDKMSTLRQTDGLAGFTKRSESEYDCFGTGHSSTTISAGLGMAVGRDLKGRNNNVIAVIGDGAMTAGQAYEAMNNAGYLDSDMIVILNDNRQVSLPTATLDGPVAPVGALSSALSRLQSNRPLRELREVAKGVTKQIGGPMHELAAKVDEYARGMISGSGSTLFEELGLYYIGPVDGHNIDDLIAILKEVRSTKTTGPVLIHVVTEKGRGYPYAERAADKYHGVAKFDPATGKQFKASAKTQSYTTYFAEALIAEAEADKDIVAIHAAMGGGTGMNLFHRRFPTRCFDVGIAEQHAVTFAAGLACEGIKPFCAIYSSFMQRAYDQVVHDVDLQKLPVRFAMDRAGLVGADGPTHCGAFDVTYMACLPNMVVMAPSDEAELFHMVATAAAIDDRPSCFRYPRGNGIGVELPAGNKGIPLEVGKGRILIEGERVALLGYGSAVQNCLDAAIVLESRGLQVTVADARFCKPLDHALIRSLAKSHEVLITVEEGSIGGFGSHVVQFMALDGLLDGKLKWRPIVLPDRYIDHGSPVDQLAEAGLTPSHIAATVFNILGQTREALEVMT

SlDXS1 [5] = molecular target: T2, SlDXS1; assay: Isothermal titration calorimetry; assay type: binding

Row | Structure (SMILES) | dimer-to-monomer ratio of SlDXS1 (SlDXS1 [1]) | leaf phenotype (N. benthamiana leaves) | number of fluorescent spots (SlDXS1-GFP aggregates) per chloroplast (SlDXS1-GFP) | Metabolite concentration DXP [2] | Metabolite concentration MEP [2] | Metabolite concentration MEcPP [2] | proportion of EcDXS dimers (EcDXS) | ratio of insoluble (aggregated) to soluble EcDXS protein (EcDXS) | cell growth (OD600) [3] | intracellular DXP levels [3] | intracellular IPP/DMAPP levels [3] | proportion of SlDXS1 dimers (SlDXS1 [4]) | ratio of insoluble (aggregated) to soluble SlDXS1 protein (SlDXS1 [4]) | size of the fluorescent spots (SlDXS1-GFP aggregates) (SlDXS1-GFP; NF 40 μM) | Kd (SlDXS1 [5])
1 | O=CN(O)CCCP(=O)(O)O [FSM, fosmidomycin] | increased | bleaching phenotype | higher amounts | 641.99 pg/mg dry weight | 7.67 pg/mg dry weight | 31.03 pg/mg dry weight |  |  |  |  |  |  |  |  | 
2 | C[C@@](O)(CCO)CC(=O)O [MVA, mevalonic acid] |  |  |  |  |  |  | proportion of dimers decreased | higher ratio of insoluble (aggregated) to soluble | did not show any growth impairment | much lower | markedly increased | proportion of dimers decreased | higher ratio of insoluble (aggregated) to soluble |  | 
3 | CNc1cnn(-c2cccc(C(F)(F)F)c2)c(=O)c1Cl [NF, norflurazon] | decreased | bleaching phenotype | lower amounts | 5.73 pg/mg dry weight | 175.33 pg/mg dry weight | 405.61 pg/mg dry weight |  |  |  |  |  |  |  | larger | 
4 | Cc1ncc(C[n+]2csc(CCO[P@](=O)(O)OP(=O)(O)O)c2C)c(N)n1 [TPP, thiamine diphosphate] |  |  |  |  |  |  |  |  |  |  |  |  |  |  | 4.2 ± 0.7 µM
